# Experimental data taken from ChEMBL document CHEMBL1909500, “Synthesis and in vitro anticancer activity of 6,7-methylenedioxy (or 5-hydroxy-6-methoxy)-2-(substituted selenophenyl)quinolin-4-one analogs” (Eur J Med Chem, 2011).
# The source made the active and inactive calls. The rule behind the calls is not given here.
# Assays:
# A498 = test: Anticancer activity against human A498 cells after 48 hrs by MTT assay; format: functional; conditions: A498, 48 h
# M14 = test: Anticancer activity against human M14 cells after 48 hrs by MTT assay; format: functional; conditions: M14, 48 h
# SK-MEL-5 = test: Anticancer activity against human SK-MEL-5 cells after 48 hrs by MTT assay; format: functional; conditions: SK-MEL-5, 48 h
# HL-60 = test: Induction of apoptosis in human HL60 cells assessed as caspase-3 activation at 0.1 to 1.0 uM after 24 hrs by Western blot analysis; format: functional, cell-based
# Outline: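 HL-60 cells at 2 × 10⁵/mL were exposed to the indicated concentrations for 24 h, washed in PBS and lysed for total protein. Immunoblots used HRP-linked secondary antibodies with ECL detection. Cyclin B1, CDK1, caspase-3 (17 kDa active form) and PARP (85 kDa fragment) were quantified and normalised to β-actin.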
# NCI-H226 = test: Anticancer activity against human NCI-H226 cells after 48 hrs by MTT assay; format: functional; conditions: NCI-H226, 48 h
# Malme-3M = test: Anticancer activity against human MALME-3M cells after 48 hrs by MTT assay; format: functional
# ACHN = test: Anticancer activity against human ACHN cells after 48 hrs by MTT assay; format: functional
# HT-29 = test: Anticancer activity against human HT-29 cells after 48 hrs by MTT assay; format: functional; conditions: HT-29, 48 h
# OVCAR-8 = test: Anticancer activity against human OVCAR8 cells after 48 hrs by MTT assay; format: functional; conditions: OVCAR-8, 48 h
# A549 = test: Anticancer activity against human A549 cells after 48 hrs by MTT assay; format: functional; conditions: A549, 48 h
# NCI-H460 = test: Anticancer activity against human NCI-H460 cells after 48 hrs by MTT assay; format: functional; conditions: NCI-H460, 48 h
# [1] = read-out: pLC50 (the source's name) (converted)
compound,measurement,setting,value
Cc1ccc(-c2cc(=O)c3cc4c(cc3[nH]2)OCO4)[se]1,GI50,A498,372 nM
same,CC50,A498; [1],> 100000 nM
same,TGI,A498; read-out: pTGI,> 100000 nM
same,GI50,M14,229 nM
same,CC50,M14; [1],> 100000 nM
same,TGI,M14; read-out: pTGI,> 100000 nM
same,GI50,SK-MEL-5,309 nM
same,Activity,HL-60,Active
same,GI50,NCI-H226,389 nM
same,CC50,NCI-H226; [1],> 100000 nM
same,TGI,NCI-H226; read-out: pTGI,> 100000 nM
same,GI50,Malme-3M,427 nM
same,CC50,Malme-3M; [1],> 100000 nM
same,TGI,Malme-3M; read-out: pTGI,> 100000 nM
same,GI50,ACHN,759 nM
same,CC50,ACHN; [1],> 100000 nM
same,TGI,ACHN; read-out: pTGI,> 100000 nM
same,GI50,HT-29,269 nM
same,CC50,HT-29; [1],> 100000 nM
same,TGI,HT-29; read-out: pTGI,> 100000 nM
same,GI50,OVCAR-8,339 nM
same,CC50,OVCAR-8; [1],> 100000 nM
same,TGI,OVCAR-8; read-out: pTGI,> 100000 nM
same,GI50,A549,245 nM
same,CC50,A549; [1],> 100000 nM
same,TGI,A549; read-out: pTGI (converted),646 nM
same,GI50,NCI-H460,331 nM
same,CC50,NCI-H460; [1],> 100000 nM
same,TGI,NCI-H460; read-out: pTGI,> 100000 nM
